# Measurements published in ChEMBL document CHEMBL1157747, “Discovery, structure-activity relationships, pharmacokinetics, and efficacy of glucokinase activator (2R)-3-cyclopentyl-2-(4-methanesulfonylphenyl)-N-thiazol-2-yl-propionamide (RO0281675)” (J Med Chem, 2010).
# Activity calls are given as the source filed them. The rule behind the calls is not given here.
# Tests used:
# [1] = tested on: Glucokinase (Homo sapiens); test: Activity of glucokinase assessed as stimulatory concentration required to increase 1.5 fold enzymatic activity
# [2] = tested on: Glucokinase (Homo sapiens); test: Activity of glucokinase at 30 uM
# [3] = tested on: Glucokinase (Homo sapiens); test: Activity of glucokinase up to 10 uM
# [4] = Aqueous solubility of the compound; assay type: physicochemical
# [5] = Tmax in CD rat at 30 mg/kg, po; assay type: ADME, organism-based; design: dose 30 mg/kg, route oral; conditions: in vivo
# [6] = tested on: Glucokinase (Homo sapiens); test: Activation of glucokinase assessed as […] in Km at 20 uM relative to control
# [7] = tested on: Glucokinase (Homo sapiens); test: Activation of glucokinase assessed as […] in Km at 1 uM relative to control
# [8] = AUC (0 to infinity) in CD rat at 10 mg/kg, po; assay type: ADME, organism-based; design: time infinity, dose 10 mg/kg, route oral; conditions: plasma
# [9] = AUC (0 to infinity) in CD rat at 5 mg/kg, iv; assay type: ADME, organism-based; design: time infinity, dose 5 mg/kg, route intravenous; conditions: plasma
# [10] = tested on: Glucokinase (Homo sapiens); test: Activation of glucokinase at 20 uM relative to control
# [11] = Cmax in CD rat at 30 mg/kg, po; assay type: ADME, organism-based; design: dose 30 mg/kg, route oral; conditions: in vivo
# [12] = tested on: Mus musculus; test: Reduction in glucose AUC in C57BL/6J mouse at 50 mg/kg, po pretreated 30 mins by oral glucose tolerance test relative to control; assay type: functional, organism-based; design: dose 50 mg/kg
# Procedure, shortened: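 Male C57BL/6J mice got a single oral 50 mg/kg dose and underwent an oral glucose tolerance test. Fasting glucose and glucose tolerance were compared with vehicle-treated animals. Values are mean ± STD, n = 6 per time point; Student's t test, P < 0.05.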
# [13] = Tmax in CD rat at 10 mg/kg, po; assay type: ADME, organism-based; design: dose 10 mg/kg, route oral; conditions: in vivo
# [14] = Oral bioavailability in CD rat at 30 mg/kg; assay type: ADME, organism-based; conditions: in vivo
# [15] = tested on: Pancreatic islet; test: […] of glucose-stimulated insulin secretion in C57BL/6J mouse isolated pancreatic islets cells after 4 to 5 days
# [16] = tested on: Glucokinase (Homo sapiens); test: Activation of glucokinase assessed as increase in Vmax at 1 uM relative to control
# [17] = Volume of distribution at steady state in CD rat at 5 mg/kg, iv; assay type: ADME, organism-based; design: dose 5 mg/kg, route intravenous; conditions: in vivo, read-out: Vdss
# [18] = Oral bioavailability in CD rat at 10 mg/kg; assay type: ADME, organism-based; conditions: in vivo
# [19] = Cmax in CD rat at 10 mg/kg, po; assay type: ADME, organism-based; design: dose 10 mg/kg, route oral; conditions: in vivo
# [20] = AUC (0 to infinity) in CD rat at 30 mg/kg, po; assay type: ADME, organism-based; design: time infinity, dose 30 mg/kg, route oral; conditions: plasma
# [21] = Clearance in CD rat at 5 mg/kg, iv; assay type: ADME, organism-based; design: dose 5 mg/kg, route intravenous; conditions: in vivo
Compound,Activity [1],other results
CNC(=O)NC(=O)C(CC1CCCC1)c1ccc(Cl)c(Cl)c1 (configuration not stated),1 µM,
O=C(Nc1ncc(CO)s1)C(CC1CCCC1)c1ccc(Cl)c(Cl)c1 (configuration not stated),0.75 µM,
COC(=O)c1cnc(NC(=O)C(CC2CCCC2)c2ccc(Cl)c(Cl)c2)s1 (configuration not stated),0.92 µM,
CCNC(=O)NC(=O)C(CC1CCCC1)c1ccc(Cl)c(Cl)c1 (configuration not stated),0.53 µM,
CNC(=O)NC(=O)C(CC1CCCC1)c1ccc(F)c(F)c1 (configuration not stated),8.5 µM,
CNC(=O)NC(=O)C(CC1CCCC1)c1ccc([N+](=O)[O-])cc1 (configuration not stated),5.4 µM,
CNC(=O)NC(=O)[C@@H](CC1CCCC1)c1ccc(Cl)c(Cl)c1,,Activity [2]: inactive; Activity [3]: inactive
O=C(Nc1nccs1)C(CC1CCCC1)c1ccc(Cl)c(Cl)c1 (configuration not stated),0.94 µM,solubility [4]: 5 µg/mL
C[S+]([O-])c1ccc(C(CC2CCCC2)C(=O)Nc2nccs2)cc1 (configuration not stated),2.2 µM,
Cc1csc(NC(=O)C(CC2CCCC2)c2ccc(Cl)c(Cl)c2)n1 (configuration not stated),1.2 µM,
O=C(NCCO)NC(=O)C(CC1CCCC1)c1ccc(Cl)c(Cl)c1 (configuration not stated),3.4 µM,
COC(=O)Cc1csc(NC(=O)C(CC2CCCC2)c2ccc(Cl)c(Cl)c2)n1 (configuration not stated),0.82 µM,
CNC(=O)NC(=O)C(CC1CCCC1)c1ccc(SC(F)(F)F)cc1 (configuration not stated),1.4 µM,
CNC(=O)NC(=O)C(CC1CCCC1)c1ccc(SC)cc1 (configuration not stated),3.2 µM,
COC(=O)c1csc(NC(=O)C(CC2CCCC2)c2ccc(Cl)c(Cl)c2)n1 (configuration not stated),0.5 µM,solubility [4]: 24 µg/mL
CNC(=O)NC(=O)C(CC1CCCCC1)c1ccc(Cl)c(Cl)c1 (configuration not stated),1.4 µM,
O=C(Nc1nccs1)C(Cc1ccccc1)c1ccc(Cl)c(Cl)c1 (configuration not stated),,Activity [2]: inactive
N=C(N)NC(=O)C(CC1CCCC1)c1ccc(Cl)c(Cl)c1 (configuration not stated),,Activity [2]: inactive
O=C(Nc1nccs1)C(CC1CCCC1)c1ccc(Cl)cc1 (configuration not stated),3.1 µM,
O=C(O)c1cnc(NC(=O)C(CC2CCCC2)c2ccc(Cl)c(Cl)c2)s1 (configuration not stated),26 µM,
CCOC(=O)CNC(=O)NC(=O)C(CC1CCCC1)c1ccc(Cl)c(Cl)c1 (configuration not stated),1.3 µM,
CNC(=O)N(C)C(=O)C(CC1CCCC1)c1ccc(Cl)c(Cl)c1 (configuration not stated),,Activity [2]: inactive

Compound,Activity [1],other results
Cc1cnc(NC(=O)C(CC2CCCC2)c2ccc(Cl)c(Cl)c2)s1 (configuration not stated),0.64 µM,
CSc1ccc(C(CC2CCCC2)C(=O)Nc2nccs2)cc1 (configuration not stated),2.2 µM,
CNC(=O)NC(=O)C(CC1CCCC1)c1cccc(S(=O)(=O)C(F)(F)F)c1 (configuration not stated),1 µM,
NC(=O)NC(=O)C(CC1CCCC1)c1ccc(Cl)c(Cl)c1 (configuration not stated),4.4 µM,
CCOC(=O)Cc1csc(NC(=O)C(CC2CCCC2)c2ccc(Cl)c(Cl)c2)n1 (configuration not stated),0.61 µM,
C=CCNC(=O)NC(=O)C(CC1CCCC1)c1ccc(Cl)c(Cl)c1 (configuration not stated),1.3 µM,
O=C(Nc1nccs1)C(CC1CCCC1)c1cccc(S(=O)(=O)C(F)(F)F)c1 (configuration not stated),1.4 µM,
NC(=O)NC(=O)C(CC1CCCCCC1)c1ccc(Cl)c(Cl)c1 (configuration not stated),12 µM,
CCOC(=O)CCNC(=O)NC(=O)C(CC1CCCC1)c1ccc(Cl)c(Cl)c1 (configuration not stated),8.4 µM,
CNC(=O)NC(=O)[C@H](CC1CCCC1)c1ccc(Cl)c(Cl)c1,0.41 µM,Tmax [5]: 3.3 h; fold change (FC) [6]: 0.22; fold change (FC) [7]: 0.66; AUC(0-inf) [8]: 455 ng·h/mL; AUC(0-inf) [9]: 1880 ng·h/mL; fold change (FC) [10]: 1.7; Cmax [11]: 0.471 µg/mL; Activity [12]: Active; Tmax [13]: 1.4 h; bioavailability [14]: 13%; Activity [15]: Dose-dependent effect; fold change (FC) [16]: 1.4; Vd [17]: 4.21 L/kg; bioavailability [18]: 12%; Cmax [19]: 133 µg/mL; AUC(0-inf) [20]: 1460 ng·h/mL; clearance [21]: 43.5 mL/min/kg
CNC(=O)NC(=O)C(CC1CCCC1)c1ccc(Cl)cc1 (configuration not stated),5.4 µM,
CS(=O)(=O)c1ccc([C@@H](CC2CCCC2)C(=O)Nc2nccs2)cc1 [Ro-281675],,Tmax [5]: 4.7 h; AUC(0-inf) [8]: 5150 ng·h/mL; AUC(0-inf) [9]: 2770 ng·h/mL; Cmax [11]: 4300 µg/mL; Activity [12]: Active; Tmax [13]: 3.3 h; Activity [15]: Dose-dependent effect; Vd [17]: 2.16 L/kg; bioavailability [18]: 92.8%; Cmax [19]: 1140 µg/mL; AUC(0-inf) [20]: 51700 ng·h/mL; clearance [21]: 30 mL/min/kg
NC(=O)NC(=O)C(CC1CCCCC1)c1ccc(Cl)c(Cl)c1 (configuration not stated),8.9 µM,
CNC(=S)NC(=O)C(CC1CCCC1)c1ccc(Cl)c(Cl)c1 (configuration not stated),3.8 µM,
O=C(O)CNC(=O)NC(=O)C(CC1CCCC1)c1ccc(Cl)c(Cl)c1 (configuration not stated),inactive,
O=C(O)CCNC(=O)NC(=O)C(CC1CCCC1)c1ccc(Cl)c(Cl)c1 (configuration not stated),,Activity [2]: inactive
O=C(Nc1nccs1)C(CC1CCCC1)c1ccc(SC(F)(F)F)cc1 (configuration not stated),1.8 µM,
COC(=O)CNC(=O)NC(=O)C(CC1CCCC1)c1ccc(Cl)c(Cl)c1 (configuration not stated),0.55 µM,
CC(C)CC(C(=O)NC(N)=O)c1ccc(Cl)c(Cl)c1 (configuration not stated),29 µM,
NC(=O)NC(=O)C(CC1CCC1)c1ccc(Cl)c(Cl)c1 (configuration not stated),10 µM,
O=C(Nc1nc(CCO)cs1)C(CC1CCCC1)c1ccc(Cl)c(Cl)c1 (configuration not stated),0.84 µM,
CC(C)CNC(=O)NC(=O)C(CC1CCCC1)c1ccc(Cl)c(Cl)c1 (configuration not stated),6.3 µM,

Compound,Activity [1],other results
NC(=O)NC(=O)C(CC1CC1)c1ccc(Cl)c(Cl)c1 (configuration not stated),40 µM,
O=C(Nc1nccs1)C(CC1CCCC1)c1ccc([N+](=O)[O-])cc1 (configuration not stated),0.84 µM,
CCCCNC(=O)NC(=O)C(CC1CCCC1)c1ccc(Cl)c(Cl)c1 (configuration not stated),,Activity [2]: inactive
CNC(=O)NC(=O)C(CC1CCCC1)c1ccc(S(C)(=O)=O)cc1 (configuration not stated),1.5 µM,
CNC(=O)NC(=O)C(CC(C)C)c1ccc(Cl)c(Cl)c1 (configuration not stated),6 µM,
O=C(O)Cc1csc(NC(=O)C(CC2CCCC2)c2ccc(Cl)c(Cl)c2)n1 (configuration not stated),8 µM,
CNC(=O)NC(=O)C(CC1CCCC1)c1ccccc1 (configuration not stated),28.2 µM,
CCOC(=O)c1csc(NC(=O)C(CC2CCCC2)c2ccc(Cl)c(Cl)c2)n1 (configuration not stated),2.7 µM,
COC(=O)CCNC(=O)NC(=O)C(CC1CCCC1)c1ccc(Cl)c(Cl)c1 (configuration not stated),3.2 µM,
CNC(=O)NC(=O)C(CC1CCCC1)c1ccc(Br)cc1 (configuration not stated),3.8 µM,
CC(C)CC(C(=O)NC(=O)N(C)C)c1ccc(Cl)c(Cl)c1 (configuration not stated),,Activity [2]: inactive
CNC(=O)NC(=O)C(CC1CCCC1)c1ccc(S(=O)(=O)C(F)(F)F)cc1 (configuration not stated),0.3 µM,
O=C(Nc1nc(CO)cs1)C(CC1CCCC1)c1ccc(Cl)c(Cl)c1 (configuration not stated),0.99 µM,
O=C(Nc1nccs1)C(CC1CCCC1)c1ccc(S(=O)(=O)C(F)(F)F)cc1 (configuration not stated),0.19 µM,
O=C(Nc1nccs1)C(CC1CCCC1)c1cccc(Cl)c1 (configuration not stated),1.7 µM,
CCCNC(=O)NC(=O)C(CC1CCCC1)c1ccc(Cl)c(Cl)c1 (configuration not stated),1.3 µM,
CNC(=O)NC(=O)C(CC1CCCC1)c1cccc(Cl)c1 (configuration not stated),3.7 µM,
CNC(=O)NC(=O)C(CCC1CCCC1)c1ccc(Cl)c(Cl)c1 (configuration not stated),,Activity [2]: inactive
O=C(O)c1csc(NC(=O)C(CC2CCCC2)c2ccc(Cl)c(Cl)c2)n1 (configuration not stated),29 µM,
O=C1NCCN1C(=O)C(CC1CCCC1)c1ccc(Cl)c(Cl)c1 (configuration not stated),,Activity [2]: inactive
CCOC(=O)c1cnc(NC(=O)C(CC2CCCC2)c2ccc(Cl)c(Cl)c2)s1 (configuration not stated),8 µM,
Cc1nc(NC(=O)C(CC2CCCC2)c2ccc(Cl)c(Cl)c2)sc1C (configuration not stated),1.6 µM,
